# Source: ChEMBL document CHEMBL4152188, “Design, synthesis and biological evaluation of C(4) substituted monobactams as antibacterial agents against multidrug-resistant Gram-negative bacteria” (Eur J Med Chem, 2018)
# Experiments:
# [1] = Elimination half life in human liver microsomes at 0.1 uM pre-incubated with compound followed by NADPH addition and measured after 60 mins by LC-MS/MS analysis; format: ADME, microsome; details: read-out: beta t1/2
# [2] = tested on: Escherichia coli; experiment: Antibacterial activity against extended-spectrum beta-lactamase producing Escherichia coli isolate 212648 after 18 hrs by CLSI broth microdilution method; format: functional; details: isolate 212648, 18 h
# [3] = tested on: Escherichia coli; experiment: Selectivity index, ratio of MIC for against extended-spectrum beta-lactamase producing Escherichia coli isolate 208687 to MIC for extended-spectrum beta-lactamase producing Escherichia coli isolate 208687 in presence of BPL; format: functional
# [4] = tested on: Escherichia coli; experiment: Antibacterial activity against Escherichia coli isolate 210737 after 18 hrs by CLSI broth microdilution method; format: functional; details: isolate 210737, 18 h
# [5] = tested on: Escherichia coli; experiment: Antibacterial activity against extended-spectrum beta-lactamase producing Escherichia coli isolate 208687 after 18 hrs by CLSI broth microdilution method; format: functional; details: isolate 208687, 18 h
# [6] = tested on: Escherichia coli; experiment: Antibacterial activity against extended-spectrum beta-lactamase producing Escherichia coli isolate 208687 after 18 hrs in presence of BPL by CLSI broth microdilution method; format: functional; details: isolate 208687, 18 h
# Summary of the method: (§1)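 CLSI broth microdilution against clinical isolates (ESBL E. coli, KPC-2 MDR K. pneumoniae, IMP-4 MDR P. aeruginosa; five per species). Iron limitation: Mueller-Hinton broth supplemented with 16 mg/liter 2,2'-bipyridyl to complex iron and induce iron uptake systems. Read-out: MIC.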
# [7] = tested on: Escherichia coli; experiment: Antibacterial activity against Escherichia coli isolate 210737 after 18 hrs in presence of BPL by CLSI broth microdilution method; format: functional; details: isolate 210737, 18 h; summary of the method: as §1
# [8] = tested on: Escherichia coli; experiment: Selectivity index, ratio of MIC for against Escherichia coli isolate 210737 to MIC for Escherichia coli isolate 210737 in presence of BPL; format: functional
# [9] = tested on: Escherichia coli; experiment: Selectivity index, ratio of MIC for against extended-spectrum beta-lactamase producing Escherichia coli isolate 212648 to MIC for extended-spectrum beta-lactamase producing Escherichia coli isolate 212648 in presence of BPL; format: functional
# [10] = tested on: Escherichia coli; experiment: Antibacterial activity against extended-spectrum beta-lactamase producing Escherichia coli isolate 209285 after 18 hrs by CLSI broth microdilution method; format: functional; details: isolate 209285, 18 h
# [11] = tested on: Escherichia coli; experiment: Antibacterial activity against extended-spectrum beta-lactamase producing Escherichia coli isolate 209285 after 18 hrs in presence of BPL by CLSI broth microdilution method; format: functional; details: isolate 209285, 18 h; summary of the method: as §1
# [12] = tested on: Escherichia coli; experiment: Selectivity index, ratio of MIC for against extended-spectrum beta-lactamase producing Escherichia coli isolate 209285 to MIC for extended-spectrum beta-lactamase producing Escherichia coli isolate 209285 in presence of BPL; format: functional
# [13] = tested on: Escherichia coli; experiment: Antibacterial activity against extended-spectrum beta-lactamase producing Escherichia coli isolate 106342 after 18 hrs in presence of BPL by CLSI broth microdilution method; format: functional; details: isolate 106342, 18 h; summary of the method: as §1
# [14] = tested on: Klebsiella pneumoniae; experiment: Selectivity index, ratio of MIC for against KPC-2 producing Klebsiella pneumoniae isolate 212423 to MIC for against KPC-2 producing Klebsiella pneumoniae isolate 212423 in presence of BPL; format: functional
# [15] = tested on: Klebsiella pneumoniae; experiment: Antibacterial activity against KPC-2 producing Klebsiella pneumoniae isolate 209632 after 18 hrs by CLSI broth microdilution method; format: functional; details: isolate 209632, 18 h
# [16] = tested on: Klebsiella pneumoniae; experiment: Selectivity index, ratio of MIC for against KPC-2 producing Klebsiella pneumoniae isolate 209632 to MIC for against KPC-2 producing Klebsiella pneumoniae isolate 209632 in presence of BPL; format: functional
# [17] = tested on: Klebsiella pneumoniae; experiment: Antibacterial activity against KPC-2 producing Klebsiella pneumoniae isolate 209735 after 18 hrs by CLSI broth microdilution method; format: functional; details: isolate 209735, 18 h
# [18] = tested on: Klebsiella pneumoniae; experiment: Antibacterial activity against KPC-2 producing Klebsiella pneumoniae isolate 209735 after 18 hrs in presence of BPL by CLSI broth microdilution method; format: functional; details: isolate 209735, 18 h; summary of the method: as §1
# [19] = tested on: Klebsiella pneumoniae; experiment: Selectivity index, ratio of MIC for against KPC-2 producing Klebsiella pneumoniae isolate 209735 to MIC for against KPC-2 producing Klebsiella pneumoniae isolate 209735 in presence of BPL; format: functional
# [20] = tested on: Klebsiella pneumoniae; experiment: Antibacterial activity against KPC-2 producing Klebsiella pneumoniae isolate 212232 after 18 hrs by CLSI broth microdilution method; format: functional; details: isolate 212232, 18 h
# [21] = tested on: Klebsiella pneumoniae; experiment: Antibacterial activity against KPC-2 producing Klebsiella pneumoniae isolate 212232 after 18 hrs in presence of BPL by CLSI broth microdilution method; format: functional; details: isolate 212232, 18 h; summary of the method: as §1
# [22] = tested on: Klebsiella pneumoniae; experiment: Selectivity index, ratio of MIC for against KPC-2 producing Klebsiella pneumoniae isolate 212232 to MIC for against KPC-2 producing Klebsiella pneumoniae isolate 212232 in presence of BPL; format: functional
# [23] = tested on: Klebsiella pneumoniae; experiment: Antibacterial activity against KPC-2 producing Klebsiella pneumoniae isolate 212229 after 18 hrs in presence of BPL by CLSI broth microdilution method; format: functional; details: isolate 212229, 18 h; summary of the method: as §1
# [24] = tested on: Klebsiella pneumoniae; experiment: Selectivity index, ratio of MIC for against KPC-2 producing Klebsiella pneumoniae isolate 212229 to MIC for against KPC-2 producing Klebsiella pneumoniae isolate 212229 in presence of BPL; format: functional
# [25] = tested on: Pseudomonas aeruginosa; experiment: Antibacterial activity against IMP-4 producing Pseudomonas aeruginosa isolate 212886 after 18 hrs by CLSI broth microdilution method; format: functional; details: isolate 212886, 18 h
# [26] = tested on: Pseudomonas aeruginosa; experiment: Antibacterial activity against IMP-4 producing Pseudomonas aeruginosa isolate 212886 after 18 hrs in presence of BPL by CLSI broth microdilution method; format: functional; details: isolate 212886, 18 h; summary of the method: as §1
# [27] = tested on: Pseudomonas aeruginosa; experiment: Selectivity index, ratio of MIC for against IMP-4 producing Pseudomonas aeruginosa isolate 212886 to MIC for against IMP-4 producing Pseudomonas aeruginosa isolate 212886 in presence of BPL; format: functional
# [28] = tested on: Pseudomonas aeruginosa; experiment: Antibacterial activity against IMP-4 producing Pseudomonas aeruginosa isolate 209471 after 18 hrs in presence of BPL by CLSI broth microdilution method; format: functional; details: isolate 209471, 18 h; summary of the method: as §1
# [29] = tested on: Pseudomonas aeruginosa; experiment: Selectivity index, ratio of MIC for against IMP-4 producing Pseudomonas aeruginosa isolate 209471 to MIC for against IMP-4 producing Pseudomonas aeruginosa isolate 209471 in presence of BPL; format: functional
# [30] = tested on: Pseudomonas aeruginosa; experiment: Antibacterial activity against IMP-4 producing Pseudomonas aeruginosa isolate 208247 after 18 hrs by CLSI broth microdilution method; format: functional; details: isolate 208247, 18 h
# [31] = tested on: Pseudomonas aeruginosa; experiment: Antibacterial activity against IMP-4 producing Pseudomonas aeruginosa isolate 208247 after 18 hrs in presence of BPL by CLSI broth microdilution method; format: functional; details: isolate 208247, 18 h; summary of the method: as §1
# [32] = tested on: Pseudomonas aeruginosa; experiment: Antibacterial activity against IMP-4 producing Pseudomonas aeruginosa isolate 209321 after 18 hrs by CLSI broth microdilution method; format: functional; details: isolate 209321, 18 h
# [33] = tested on: Pseudomonas aeruginosa; experiment: Selectivity index, ratio of MIC for against IMP-4 producing Pseudomonas aeruginosa isolate 209321 to MIC for against IMP-4 producing Pseudomonas aeruginosa isolate 209321 in presence of BPL; format: functional
# [34] = tested on: Pseudomonas aeruginosa; experiment: Antibacterial activity against IMP-4 producing Pseudomonas aeruginosa isolate 207272 after 18 hrs by CLSI broth microdilution method; format: functional; details: isolate 207272, 18 h
# [35] = tested on: Pseudomonas aeruginosa; experiment: Selectivity index, ratio of MIC for against IMP-4 producing Pseudomonas aeruginosa isolate 207272 to MIC for against IMP-4 producing Pseudomonas aeruginosa isolate 207272 in presence of BPL; format: functional
Structure (SMILES),half-life at 0.1 µM [1],MIC [2],Selectivity Index [3],MIC [4],MIC [5],MIC [6],MIC [7],Selectivity Index [8],Selectivity Index [9],MIC [10],MIC [11],Selectivity Index [12],MIC [13],Selectivity Index [14],MIC [15],Selectivity Index [16],MIC [17],MIC [18],Selectivity Index [19],MIC [20],other results
CC(C)C(O/N=C(\C(=O)N[C@@H]1C(=O)N(S(=O)(=O)O)[C@@H]1CCl)c1csc(N)n1)c1cc(=O)c(O)cn1O (stereo not given in full),3.15 h,1 µg/mL,2,1 µg/mL,0.5 µg/mL,0.25 µg/mL,0.25 µg/mL,4,4,0.5 µg/mL,0.5 µg/mL,1,0.25 µg/mL,1,4 µg/mL,1,32 µg/mL,8 µg/mL,4,2 µg/mL,MIC [21]: 0.5 µg/mL; Selectivity Index [22]: 4; MIC [23]: 0.25 µg/mL; Selectivity Index [24]: 2; MIC [25]: 8 µg/mL; MIC [26]: 8 µg/mL; Selectivity Index [27]: 1; MIC [28]: 4 µg/mL; Selectivity Index [29]: 2; MIC [30]: 8 µg/mL; MIC [31]: 8 µg/mL; MIC [32]: 8 µg/mL; Selectivity Index [33]: 1; MIC [34]: 8 µg/mL; Selectivity Index [35]: 2
CC(C)C(O/N=C(\C(=O)N[C@@H]1C(=O)N(S(=O)(=O)O)C12CCCC2)c1csc(N)n1)c1cc(=O)c(O)cn1O (stereo not given in full),4.52 h,1 µg/mL,2,0.5 µg/mL,0.5 µg/mL,0.25 µg/mL,0.06 µg/mL,8,2,0.5 µg/mL,0.5 µg/mL,1,0.25 µg/mL,4,2 µg/mL,8,2 µg/mL,0.25 µg/mL,8,1 µg/mL,MIC [21]: 0.06 µg/mL; Selectivity Index [22]: 16; MIC [23]: 0.125 µg/mL; Selectivity Index [24]: 8; MIC [25]: 16 µg/mL; MIC [26]: 8 µg/mL; Selectivity Index [27]: 2; MIC [28]: 16 µg/mL; Selectivity Index [29]: 1; MIC [30]: 16 µg/mL; MIC [31]: 8 µg/mL; MIC [32]: 8 µg/mL; Selectivity Index [33]: 1; MIC [34]: 16 µg/mL; Selectivity Index [35]: 2
